# Tests used:
# [1] = biological target: Endothelin-1 receptor (Homo sapiens) (UniProt P25101); test: Inhibition of human ETA receptor at 10 uM by radioligand binding assay
# How it was run: (§1)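 Commercial receptor scan across a 78-target panel, with percent inhibition measured at a test concentration of 10 uM.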
# [2] = biological target: 5-hydroxytryptamine receptor 2A (Homo sapiens) (UniProt P28223); test: Inhibition of human 5-HT2A receptor at 10 uM; how it was run: as §1
# [3] = Drug metabolism in cynomolgus monkey urine assessed as hydrolysis of amide bond at 10 mg/kg; assay type: ADME, organism-based, Macaca fascicularis; conditions: in vivo
# [4] = biological target: Translocator protein (Rattus norvegicus) (UniProt P16257); test: Inhibition of rat peripheral type benzodiazepine receptor at 10 uM by radioligand binding assay
# Chain of Translocator protein (Rattus norvegicus) (P16257 whole entry, looked up): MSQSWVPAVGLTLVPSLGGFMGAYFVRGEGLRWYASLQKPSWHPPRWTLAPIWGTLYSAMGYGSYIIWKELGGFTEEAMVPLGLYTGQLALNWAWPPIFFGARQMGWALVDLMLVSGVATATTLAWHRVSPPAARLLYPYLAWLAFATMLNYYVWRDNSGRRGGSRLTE
# How it was run: (§2)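 Single-concentration screen at 10 uM in a commercial 78-receptor panel run by CEREP; results are given as % inhibition.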
# [5] = Metabolic stability in human blood; assay type: ADME; conditions: read-out: Stability (converted)
# [6] = biological target: Endothelin receptor type B (Homo sapiens) (UniProt P24530); test: Inhibition of human ETB receptor at 10 uM by radioligand binding assay; how it was run: as §1
# Chain of Endothelin receptor type B (Homo sapiens) (P24530 whole entry): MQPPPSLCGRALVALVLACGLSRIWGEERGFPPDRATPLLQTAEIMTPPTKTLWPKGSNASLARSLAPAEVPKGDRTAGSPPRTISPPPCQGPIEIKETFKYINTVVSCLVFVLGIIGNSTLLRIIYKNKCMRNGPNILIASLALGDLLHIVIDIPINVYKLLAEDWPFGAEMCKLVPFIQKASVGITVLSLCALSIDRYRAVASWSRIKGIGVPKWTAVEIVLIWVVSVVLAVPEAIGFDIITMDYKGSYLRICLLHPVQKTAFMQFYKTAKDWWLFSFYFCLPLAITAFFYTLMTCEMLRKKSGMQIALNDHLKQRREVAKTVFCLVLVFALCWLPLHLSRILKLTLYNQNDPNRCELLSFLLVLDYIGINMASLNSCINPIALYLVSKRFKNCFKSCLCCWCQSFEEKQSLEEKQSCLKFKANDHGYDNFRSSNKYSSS
# [7] = biological target: 5-hydroxytryptamine receptor 5A (Homo sapiens) (UniProt P47898); test: Inhibition of human 5-HT5A receptor at 10 uM by radioligand binding assay; how it was run: as §1
# Chain of 5-hydroxytryptamine receptor 5A (Homo sapiens) (P47898 whole entry): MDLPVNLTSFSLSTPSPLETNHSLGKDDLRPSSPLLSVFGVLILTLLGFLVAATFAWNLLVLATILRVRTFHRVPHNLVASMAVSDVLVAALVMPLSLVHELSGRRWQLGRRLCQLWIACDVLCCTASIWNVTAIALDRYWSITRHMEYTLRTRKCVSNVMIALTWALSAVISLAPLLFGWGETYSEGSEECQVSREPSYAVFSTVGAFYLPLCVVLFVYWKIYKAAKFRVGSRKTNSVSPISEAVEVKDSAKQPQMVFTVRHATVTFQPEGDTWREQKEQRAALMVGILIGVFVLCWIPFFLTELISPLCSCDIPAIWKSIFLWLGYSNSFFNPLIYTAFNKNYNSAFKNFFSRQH
# [8] = species: Rattus norvegicus; test: Inhibition of rat central type benzodiazepine receptor at 10 uM by radioligand binding assay; how it was run: as §2
# [9] = biological target: D(4) dopamine receptor (Homo sapiens) (UniProt P21917); test: Inhibition of human dopamine D4.4 receptor at 10 uM
# Chain of D(4) dopamine receptor (Homo sapiens) (P21917 whole entry): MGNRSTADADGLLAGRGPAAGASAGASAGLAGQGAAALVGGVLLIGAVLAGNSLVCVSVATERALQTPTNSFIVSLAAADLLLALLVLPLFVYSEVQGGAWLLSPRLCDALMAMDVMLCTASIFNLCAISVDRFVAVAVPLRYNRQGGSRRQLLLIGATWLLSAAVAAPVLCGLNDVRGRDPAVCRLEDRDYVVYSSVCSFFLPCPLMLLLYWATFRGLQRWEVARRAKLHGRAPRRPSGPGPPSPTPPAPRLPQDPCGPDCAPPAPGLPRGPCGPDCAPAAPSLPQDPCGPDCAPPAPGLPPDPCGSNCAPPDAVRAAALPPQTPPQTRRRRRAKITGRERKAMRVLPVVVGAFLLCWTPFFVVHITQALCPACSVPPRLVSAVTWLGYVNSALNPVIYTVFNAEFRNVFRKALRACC
# How it was run: (§3)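 Outsourced broad receptor-screening panel of 78 targets, each tested at a single 10 uM concentration; read-out is percent inhibition. Detailed conditions are given only in the Supporting Information.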
# [10] = species: Rattus norvegicus; test: Inhibition of rat GABA receptor at 10 uM by radioligand binding assay; how it was run: as §3
# [11] = biological target: Neurotensin receptor type 1 (Homo sapiens) (UniProt P30989); test: Inhibition of human neurotensin 1 receptor at 10 uM by radioligand binding assay; how it was run: as §3
# Chain of Neurotensin receptor type 1 (Homo sapiens) (P30989 whole entry): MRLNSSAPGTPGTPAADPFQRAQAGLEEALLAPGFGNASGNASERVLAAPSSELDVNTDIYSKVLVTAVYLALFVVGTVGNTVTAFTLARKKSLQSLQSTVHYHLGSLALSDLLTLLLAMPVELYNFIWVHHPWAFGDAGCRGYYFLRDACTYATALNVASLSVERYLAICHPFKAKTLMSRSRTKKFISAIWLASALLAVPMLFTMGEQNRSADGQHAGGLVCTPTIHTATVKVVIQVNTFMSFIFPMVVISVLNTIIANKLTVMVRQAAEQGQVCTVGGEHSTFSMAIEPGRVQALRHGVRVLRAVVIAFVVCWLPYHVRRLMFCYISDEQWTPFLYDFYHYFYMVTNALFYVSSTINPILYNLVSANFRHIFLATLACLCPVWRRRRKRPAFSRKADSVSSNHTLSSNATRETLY
# [12] = biological target: Galanin receptor type 1 (Homo sapiens) (UniProt P47211); test: Inhibition of human galanin receptor 1 at 10 uM by radioligand binding assay; how it was run: as §3
# Chain of Galanin receptor type 1 (Homo sapiens) (P47211 whole entry): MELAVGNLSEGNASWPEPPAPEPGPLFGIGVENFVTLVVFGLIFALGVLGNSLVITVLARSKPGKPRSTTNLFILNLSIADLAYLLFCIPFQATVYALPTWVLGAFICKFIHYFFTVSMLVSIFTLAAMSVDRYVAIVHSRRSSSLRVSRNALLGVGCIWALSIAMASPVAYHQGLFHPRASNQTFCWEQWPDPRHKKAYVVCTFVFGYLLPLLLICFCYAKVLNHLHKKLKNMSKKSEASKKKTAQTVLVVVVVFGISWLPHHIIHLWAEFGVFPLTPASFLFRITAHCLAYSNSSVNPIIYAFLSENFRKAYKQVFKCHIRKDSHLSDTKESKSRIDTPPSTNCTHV
# [13] = biological target: 5-hydroxytryptamine receptor 1A (Homo sapiens) (UniProt P08908); test: Inhibition of human 5-HT1A receptor at 10 uM; how it was run: as §1
# Chain of 5-hydroxytryptamine receptor 1A (Homo sapiens) (P08908 whole entry): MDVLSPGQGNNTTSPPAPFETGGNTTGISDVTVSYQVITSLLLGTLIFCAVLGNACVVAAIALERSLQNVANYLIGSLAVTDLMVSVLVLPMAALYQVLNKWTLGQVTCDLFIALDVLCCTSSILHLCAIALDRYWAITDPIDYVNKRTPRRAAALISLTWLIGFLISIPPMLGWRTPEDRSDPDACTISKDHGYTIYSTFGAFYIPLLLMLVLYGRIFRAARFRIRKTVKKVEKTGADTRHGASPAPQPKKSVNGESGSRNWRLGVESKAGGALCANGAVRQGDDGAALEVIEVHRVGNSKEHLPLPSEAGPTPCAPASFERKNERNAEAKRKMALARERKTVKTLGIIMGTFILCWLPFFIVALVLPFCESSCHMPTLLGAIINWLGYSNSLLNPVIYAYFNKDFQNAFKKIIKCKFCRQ
# [14] = species: Rattus norvegicus; test: Inhibition of rat sigma receptor at 10 uM; how it was run: as §2
# [15] = biological target: 5-hydroxytryptamine receptor 3A (Homo sapiens) (UniProt P46098); test: Inhibition of human 5-HT3 receptor at 10 uM; how it was run: as §1
# [16] = biological target: Muscarinic acetylcholine receptor M3 (Homo sapiens) (UniProt P20309); test: Inhibition of human muscarinic M3 receptor at 10 uM; how it was run: as §3
# [17] = tested on: Hepatocyte; test: Drug metabolism in human hepatocytes assessed as hydrolysis of amide bond; assay type: ADME, cell-based
# [18] = biological target: Delta-type opioid receptor (Homo sapiens) (UniProt P41143); test: Inhibition of human delta opioid receptor at 10 uM by radioligand binding assay; how it was run: as §3
# Chain of Delta-type opioid receptor (Homo sapiens) (P41143 whole entry): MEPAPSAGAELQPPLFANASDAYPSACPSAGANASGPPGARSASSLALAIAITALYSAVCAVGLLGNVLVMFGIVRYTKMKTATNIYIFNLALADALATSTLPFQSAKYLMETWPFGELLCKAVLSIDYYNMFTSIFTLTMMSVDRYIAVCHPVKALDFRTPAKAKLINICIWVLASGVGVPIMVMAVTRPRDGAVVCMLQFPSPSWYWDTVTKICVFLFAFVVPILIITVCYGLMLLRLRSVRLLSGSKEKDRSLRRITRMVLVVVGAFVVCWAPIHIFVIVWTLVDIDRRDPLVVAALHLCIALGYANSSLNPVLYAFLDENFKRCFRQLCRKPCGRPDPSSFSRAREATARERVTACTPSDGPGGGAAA
# [19] = biological target: P2X purinoceptor 3 (Homo sapiens, UniProt P56373); test: Inhibition of P2X3R (unknown origin)
# How it was run: (§4)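 Selectivity at other P2X receptor subtypes, read as IC50 in a FLIPR Ca2+ flux assay.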
# [20] = biological target: Type-1 angiotensin II receptor (Homo sapiens) (UniProt P30556); test: Inhibition of human angiotensin 2 receptor 1 at 10 uM; how it was run: as §3
# Chain of Type-1 angiotensin II receptor (Homo sapiens) (P30556 whole entry): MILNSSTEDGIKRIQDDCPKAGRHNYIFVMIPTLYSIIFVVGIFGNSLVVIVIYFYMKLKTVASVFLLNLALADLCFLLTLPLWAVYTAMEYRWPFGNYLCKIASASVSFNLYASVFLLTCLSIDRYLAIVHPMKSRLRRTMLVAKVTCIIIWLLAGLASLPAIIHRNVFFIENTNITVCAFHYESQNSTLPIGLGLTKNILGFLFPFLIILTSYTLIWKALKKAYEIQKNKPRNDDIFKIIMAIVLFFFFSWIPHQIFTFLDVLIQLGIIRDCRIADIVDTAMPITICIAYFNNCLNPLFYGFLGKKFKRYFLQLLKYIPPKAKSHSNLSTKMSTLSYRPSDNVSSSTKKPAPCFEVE
# [21] = biological target: Kappa-type opioid receptor (Rattus norvegicus) (UniProt P34975); test: Inhibition of rat kappa opioid receptor at 10 uM by radioligand binding assay; how it was run: as §2
# Chain of Kappa-type opioid receptor (Rattus norvegicus) (P34975 whole entry): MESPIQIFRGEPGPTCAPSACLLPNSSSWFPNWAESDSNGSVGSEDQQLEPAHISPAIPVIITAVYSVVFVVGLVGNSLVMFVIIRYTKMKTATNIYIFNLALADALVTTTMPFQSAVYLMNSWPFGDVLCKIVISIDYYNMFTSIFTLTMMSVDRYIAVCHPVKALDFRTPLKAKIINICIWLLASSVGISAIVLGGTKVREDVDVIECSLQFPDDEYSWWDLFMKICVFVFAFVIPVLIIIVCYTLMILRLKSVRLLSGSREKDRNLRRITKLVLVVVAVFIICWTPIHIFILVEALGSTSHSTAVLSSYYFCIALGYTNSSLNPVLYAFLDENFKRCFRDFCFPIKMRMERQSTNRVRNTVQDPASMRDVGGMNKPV
# [22] = tested on: Plasma; test: Metabolic stability in human plasma at 10 uM after 4 hrs by LC/MS/MS analysis; assay type: ADME, cell-free
# [23] = biological target: 5-hydroxytryptamine receptor 6 (Homo sapiens) (UniProt P50406); test: Inhibition of human 5-HT6 receptor at 10 uM by radioligand binding assay; how it was run: as §1
# [24] = biological target: Adenosine receptor A1 (Homo sapiens) (UniProt P30542); test: Inhibition of human adenosine A1 receptor at 10 uM; how it was run: as §3
# Chain of Adenosine receptor A1 (Homo sapiens) (P30542 whole entry): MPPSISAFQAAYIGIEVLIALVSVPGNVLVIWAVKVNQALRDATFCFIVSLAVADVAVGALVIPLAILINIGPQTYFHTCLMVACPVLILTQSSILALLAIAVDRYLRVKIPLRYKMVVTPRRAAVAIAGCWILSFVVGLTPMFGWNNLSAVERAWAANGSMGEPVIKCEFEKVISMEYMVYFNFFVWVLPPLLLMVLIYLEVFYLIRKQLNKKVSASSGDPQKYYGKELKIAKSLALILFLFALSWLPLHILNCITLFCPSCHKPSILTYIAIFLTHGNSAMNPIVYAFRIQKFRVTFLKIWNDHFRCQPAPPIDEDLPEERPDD
# [25] = species: Rattus norvegicus; test: Inhibition of rat L-type calcium channel verapamil binding site at 10 uM; how it was run: as §3
# [26] = biological target: Muscarinic acetylcholine receptor M2 (Homo sapiens) (UniProt P08172); test: Inhibition of human muscarinic M2 receptor at 10 uM; how it was run: as §3
# [27] = tested on: Plasma; test: Metabolic stability in rat plasma at 10 uM after 4 hrs by LC/MS/MS analysis; assay type: ADME, cell-free
# [28] = biological target: D(3) dopamine receptor (Homo sapiens) (UniProt P35462); test: Inhibition of human dopamine D3 receptor at 10 uM; how it was run: as §3
# [29] = Clearance in rat at 0.5 mg/kg, iv administered as single dose; assay type: ADME, organism-based; conditions: in vivo
# How it was run: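 Single-dose rat PK: iv at 0.5 mg/kg and po at 2 mg/kg. n ≥ 2 animals per time point. Oral AUC normalized to dose; clearance, Vdss and half-life taken from the iv arm.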
# [30] = tested on: Liver microsome; test: Drug metabolism in rat liver microsomes assessed as GSH adduct UV peak area at 20 uM preincubated for 5 mins followed by NADPH addition measured after 60 mins by LC/MS/MS analysis relative to total area of GSH adduct, other metabolites, parent compound; assay type: ADME; conditions: 1 h, BLD = below limit of detection
# [31] = Metabolic stability in human plasma; assay type: ADME, cell-free; conditions: read-out: Stability (converted)
# How it was run: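 Compound incubated in human plasma for 4 h and monitored for degradation.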
# [32] = biological target: Somatostatin receptor (Mus musculus) (UniProt P30935+O08858+P30875+P30873+P49660); test: Inhibition of mouse somatostatin receptor at 10 uM by radioligand binding assay; assay type: protein assay; how it was run: as §3
# [33] = biological target: P2X purinoceptor 2 (Homo sapiens, UniProt Q9UBL9); test: Inhibition of P2X2R (unknown origin); how it was run: as §4
# Chain of P2X purinoceptor 2 (Q9UBL9 whole entry): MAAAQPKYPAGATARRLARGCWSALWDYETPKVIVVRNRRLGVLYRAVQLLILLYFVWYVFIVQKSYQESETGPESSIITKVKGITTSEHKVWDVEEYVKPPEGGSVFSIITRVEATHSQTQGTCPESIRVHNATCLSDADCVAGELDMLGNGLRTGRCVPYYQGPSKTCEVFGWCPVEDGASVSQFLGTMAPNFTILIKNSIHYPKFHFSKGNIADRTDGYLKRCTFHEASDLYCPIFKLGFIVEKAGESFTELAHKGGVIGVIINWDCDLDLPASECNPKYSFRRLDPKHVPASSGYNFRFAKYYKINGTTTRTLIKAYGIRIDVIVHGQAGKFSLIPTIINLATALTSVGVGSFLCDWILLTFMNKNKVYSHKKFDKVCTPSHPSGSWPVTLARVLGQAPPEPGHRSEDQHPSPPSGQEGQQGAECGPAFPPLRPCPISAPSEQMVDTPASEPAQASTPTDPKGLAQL
# [34] = biological target: 5-hydroxytryptamine receptor 2C (Homo sapiens) (UniProt P28335); test: Inhibition of human 5-HT2C receptor at 10 uM by radioligand binding assay; how it was run: as §1
# [35] = Binding affinity to Cytochrome P450 in human liver microsomes at 10 uM incubated for 30 mins; assay type: ADME; conditions: 0.5 h
# How it was run: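 Covalent binding in rat and human liver microsomes, run both without and with NADPH.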
# [36] = biological target: Pituitary adenylate cyclase-activating polypeptide type I receptor (Homo sapiens) (UniProt P41586); test: Inhibition of human PAC1 at 10 uM by radioligand binding assay; how it was run: as §1
# Chain of Endothelin-1 receptor (Homo sapiens) (P25101 whole entry): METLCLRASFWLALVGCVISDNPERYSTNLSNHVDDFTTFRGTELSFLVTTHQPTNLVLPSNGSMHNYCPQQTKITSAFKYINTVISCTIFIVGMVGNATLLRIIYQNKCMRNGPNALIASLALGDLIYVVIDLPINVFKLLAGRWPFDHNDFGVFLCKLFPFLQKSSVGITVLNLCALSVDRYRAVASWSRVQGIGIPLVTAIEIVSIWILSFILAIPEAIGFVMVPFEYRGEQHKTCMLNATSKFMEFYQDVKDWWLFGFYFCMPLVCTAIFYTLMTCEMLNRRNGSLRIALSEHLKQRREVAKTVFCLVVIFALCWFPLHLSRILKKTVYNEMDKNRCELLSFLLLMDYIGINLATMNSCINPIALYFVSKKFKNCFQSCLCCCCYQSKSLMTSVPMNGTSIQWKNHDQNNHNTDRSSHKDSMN
structure (smiles),measurement,setting,value
Cc1cc(Cl)c(OCCO)cc1NC(=O)C1=CNC(=O)C[C@H]1c1ccc(F)cc1,inhibition,[1],< 30%
same,inhibition,[2],< 30%
same,Stability,[3],Stable
same,inhibition,[4],< 30%
same,half-life,[5],3 h
same,inhibition,[6],< 30%
same,inhibition,[7],< 30%
same,inhibition,[8],< 30%
same,inhibition,[9],< 30%
same,inhibition,[10],< 30%
same,inhibition,[11],< 30%
same,inhibition,[12],< 30%
same,inhibition,[13],< 30%
same,inhibition,[14],< 30%
same,inhibition,[15],< 30%
same,inhibition,[16],< 30%
same,Stability,[17],Stable
same,inhibition,[18],< 30%
same,IC50,[19],> 10 µM
same,inhibition,[20],< 30%
same,inhibition,[21],< 30%
same,Stability,[22],Stable
same,inhibition,[23],< 30%
same,inhibition,[24],< 30%
same,inhibition,[25],< 30%
same,inhibition,[26],< 30%
same,Stability,[27],Stable
same,inhibition,[28],< 30%
same,clearance,[29],8.4 mL/min/kg
same,Drug metabolism,[30],BLD
same,half-life,[31],4 h
same,inhibition,[32],< 30%
same,IC50,[33],> 10 µM
same,inhibition,[34],< 30%
same,PB,[35],Not Active
same,inhibition,[36],< 30%

# Reference: ChEMBL document CHEMBL3739255, “Novel Series of Dihydropyridinone P2X7 Receptor Antagonists” (J Med Chem, 2015)
